Reference: paper PMC9305226 (Clinical Pharmacology in Drug Development, 2022)

Experiments:
Format in all cases: in vivo, human
[1] = tested on: healthy Japanese male subjects; test: Safety and tolerability of single doses; details: single s.c. 0.3 U/kg, healthy Japanese men; all TEAEs mild or moderate
[2] = Plasma insulin lispro pharmacokinetics after a single subcutaneous dose; details: for median tmax: healthy Japanese men, single s.c. 0.3 U/kg, plasma, n = 36
In short: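 Venous blood drawn into K-EDTA tubes predose, then every 15–60 min over the 10 h clamp. Samples centrifuged within 20 min; plasma held at –60 to –80°C. Analysis by LC-MS/MS specific for lispro over endogenous insulin: protein precipitation plus solid-phase extraction, bovine insulin internal standard, C18 gradient at 40°C. Calibration was 1/x2-weighted linear over 100–8000 pg/mL. Noncompartmental parameters; log-values by mixed model, ratios back-transformed.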

[3] = tested on: healthy Japanese male subjects; test: 10-hour euglycemic clamp; details: ratio of geometric means, linear mixed effects model, n = 36, 95%CI
In short: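 Randomized double-blind 2-period crossover, single s.c. 0.3 U/kg per period, 7–18 day washout. After ≥10 h overnight fast, baseline BG was the mean of readings at –30, –20, –10 and –1 min (clamp skipped if <70 mg/dL). BG measured every 1 min; 10% glucose infusion auto-adjusted to hold BG 5 mg/dL below baseline for 10 h. Body-weight-standardized GIR smoothed (LOESS, tension 0.06). Log-parameters analysed by mixed model (period, sequence, treatment fixed; subject random), back-transformed.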

[4] = ratio of geometric means, linear mixed effects model, n = 36, 90%CI

Row | Substance | Tolerability of single doses [1] | median tmax [2] | AUCinf, Mean Ratio SAR‐Lis/Ly‐Lis‐Jp, point estimate (90%CI) [2, 4] | AUClast, Mean Ratio SAR‐Lis/Ly‐Lis‐Jp, point estimate (90%CI) [2, 4] | Cmax, Mean Ratio SAR‐Lis/Ly‐Lis‐Jp, point estimate (90%CI) [2, 4] | t1/2z, Mean Ratio SAR‐Lis/Ly‐Lis‐Jp, point estimate (90%CI) [2, 4] | GIRmax, Mean Ratio SAR‐Lis/Ly‐Lis‐Jp, point estimate (95%CI) [3] | GIR‐AUC0‐10h, Mean Ratio SAR‐Lis/Ly‐Lis‐Jp, point estimate (95%CI) [3]
1 | insulin lispro [Ly‐Lis‐Jp, reference compound] | well tolerated | 1 h |  |  |  |  |  | 
2 | insulin lispro [SAR‐Lis] | well tolerated | 1 h | 1.00 (0.97‐1.02) | 1.00 (0.97‐1.02) | 0.99 (0.93‐1.05) | 1.03 (0.96‐1.11) | 1.07 (1.00‐1.15) | 1.07 (0.99‐1.15)
